Experimental data as given in ChEMBL document CHEMBL4024792, “(N-Hydroxycarbonylbenylamino)quinolines as Selective Histone Deacetylase 6 Inhibitors Suppress Growth of Multiple Myeloma in Vitro and in Vivo” (J Med Chem, 2018).
Activity calls are given as the source filed them. The calls are words filed in the database; no cut-off is given here.

Legend:
[1] = system: U-266; experiment: Cell cycle arrest in human U266 cells assessed as accumulation at sub-G1 phase at 5 uM after 24 hrs in presence of bortezomib by propidium iodide staining based flow cytometry (reference value: 10.76%); format: functional
[2] = Intrinsic clearance in beagle dog hepatocytes at 10 uM by LC-MS/MS analysis; format: ADME, cell-based, Canis lupus familiaris, Hepatocyte; settings: read-out: CLH
Procedure, shortened: (§1)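 Cryopreserved hepatocytes (Sprague-Dawley rat, beagle dog, human) incubated with compound at 10 µM, 37 °C, for up to 4 h. About 0.5×10^6 cells/well for rat and dog, 0.24×10^6 for human.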

[3] = system: U-266; experiment: Induction of apoptosis in human U266 cells at 5 uM after 24 hrs in presence of bortezomib by Annexin V/propidium iodide staining based flow cytometry; format: functional, cell-based
[4] = system: NCI-H929; experiment: Cell cycle arrest in human NCI-H929 cells assessed as accumulation at sub-G1 phase at 5 uM after 24 hrs in presence of bortezomib by propidium iodide staining based flow cytometry (reference value: 5.59%); format: functional
[5] = system: RPMI-8226; experiment: Antitumor activity against human RPMI8226 cells xenografted in nude mouse assessed as tumor growth inhibition at 30 mg/kg, iv or ip administered for 5 days followed by 2 days off for 35 days cotreated with bortezomib relative to control; format: functional; settings: read-out: TGI
Procedure, shortened: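 RPMI 8226 cells (1 × 10^7) implanted s.c. in eight-week-old male nude mice. At mean tumor volume 200 mm3, mice randomized into four groups (n = 8). Caliper measurement every 3–4 days, volume L×W²/2. %TGI computed from treated versus control volume changes relative to time 0.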

[6] = system: U-266; experiment: Induction of apoptosis in human U266 cells at 5 uM after 24 hrs by Annexin V/propidium iodide staining based flow cytometry; format: functional, cell-based
[7] = Intrinsic clearance in human hepatocytes at 10 uM by LC-MS/MS analysis; format: ADME, cell-based, Hepatocyte; settings: read-out: CLH; procedure, shortened: as §1
[8] = system: NCI-H929; experiment: Cell cycle arrest in human NCI-H929 cells assessed as accumulation at sub-G1 phase at 5 uM after 24 hrs by propidium iodide staining based flow cytometry (reference value: 5.59%); format: functional
[9] = system: Salmonella typhimurium; experiment: Mutagenicity in Salmonella typhimurium TA98 assessed as increase in number of revertant colonies at 3 to 3000 ug/plate in absence of S9 fraction by Ames test; format: toxicity; settings: salmonella enterica subsp. enterica serovar typhimurium
Procedure, shortened: (§2)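 Ames test, TA98 and TA100. Overnight broth cultures preincubated 20 min at 35-37 °C with compound (DMSO stock) plus Aroclor 1254-induced rat liver S9 mix or PBS, then plated in top agar with 0.05 mM histidine/biotin. Final 3-3000 µg/plate; revertants counted after 72 h at 37 °C. ≥3-fold over vehicle = mutagenic; ≤50% = cytotoxic.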

[10] = system: U-266; experiment: Cell cycle arrest in human U266 cells assessed as accumulation at G0/G1 phase at 5 uM after 24 hrs in presence of bortezomib by propidium iodide staining based flow cytometry (reference value: 40.29%); format: functional
[11] = system: Salmonella typhimurium; experiment: Mutagenicity in Salmonella typhimurium TA100 assessed as increase in number of revertant colonies at 3 to 3000 ug/plate in presence of S9 fraction by Ames test; format: toxicity; settings: salmonella enterica subsp. enterica serovar typhimurium; procedure, shortened: as §2
[12] = system: RPMI-8226; experiment: Cell cycle arrest in human RPMI8226 cells assessed as accumulation at sub-G1 phase at 5 uM after 24 hrs in presence of bortezomib by propidium iodide staining based flow cytometry (reference value: 12.25%); format: functional
[13] = Stability in beagle dog hepatocytes assessed as parent compound remaining at 10 uM after 60 mins by LC-MS/MS analysis; format: ADME, cell-based, Canis lupus familiaris, Hepatocyte; settings: read-out: Stability; procedure, shortened: as §1
[14] = Intrinsic clearance in Sprague-Dawley rat hepatocytes at 10 uM by LC-MS/MS analysis; format: ADME, cell-based, Hepatocyte; settings: read-out: CLH; procedure, shortened: as §1
[15] = system: NCI-H929; experiment: Induction of apoptosis in human NCI-H929 cells at 5 uM after 24 hrs by Annexin V/propidium iodide staining based flow cytometry; format: functional, cell-based
[16] = system: NCI-H929; experiment: Induction of apoptosis in human NCI-H929 cells at 5 uM after 24 hrs in presence of bortezomib by Annexin V/propidium iodide staining based flow cytometry; format: functional, cell-based
[17] = system: Mus musculus; experiment: Toxicity in nude mouse xenografted with human RPMI8226 cells assessed as change in body weight at 30 mg/kg, iv or ip administered for 5 days followed by 2 days off for 35 days cotreated with bortezomib; format: organism-based; settings: in vivo
Procedure, shortened: (§3)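 Male 8-week nude mice implanted sc with 1×10^7 RPMI 8226 cells, randomized at ~200 mm3 (n = 8). […] Vehicle: 0.5% EtOH/0.5% Cremophor in 5% dextran.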

[18] = system: Mus musculus; experiment: Toxicity in nude mouse xenografted with human RPMI8226 cells assessed as change in body weight at 30 mg/kg, iv or ip administered for 5 days followed by 2 days off for 35 days; format: organism-based; settings: in vivo; procedure, shortened: as §3
[19] = system: RPMI-8226; experiment: Cell cycle arrest in human RPMI8226 cells assessed as accumulation at S phase at 5 uM after 24 hrs by propidium iodide staining based flow cytometry (reference value: 19.53%); format: functional
[20] = system: NCI-H929; experiment: Cell cycle arrest in human NCI-H929 cells assessed as accumulation at S phase at 5 uM after 24 hrs in presence of bortezomib by propidium iodide staining based flow cytometry (reference value: 13.5%); format: functional
[21] = Half life in Sprague-Dawley rat hepatocytes at 10 uM by LC-MS/MS analysis; format: ADME, cell-based, Hepatocyte
Procedure, shortened: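 Substrate depletion in cryopreserved hepatocytes (male SD rat, male beagle dog, human). Compound at 10 µM incubated at 37 °C for up to 4 h. Cell density approximately 0.5 × 10^6 hepatocytes/well for rat and dog, 0.24 × 10^6/well for human. Half-life and CLint derived from depletion; % remaining at 60 min also reported.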

[22] = Stability in Sprague-Dawley rat hepatocytes assessed as parent compound remaining at 10 uM after 60 mins by LC-MS/MS analysis; format: ADME, cell-based, Hepatocyte; settings: read-out: Stability; procedure, shortened: as §1
[23] = system: RPMI-8226; experiment: Cell cycle arrest in human RPMI8226 cells assessed as accumulation at sub-G1 phase at 5 uM after 24 hrs by propidium iodide staining based flow cytometry (reference value: 12.25%); format: functional
[24] = system: RPMI-8226; experiment: Cell cycle arrest in human RPMI8226 cells assessed as accumulation at G0/G1 phase at 5 uM after 24 hrs in presence of bortezomib by propidium iodide staining based flow cytometry (reference value: 44.67%); format: functional
[25] = system: NCI-H929; experiment: Cell cycle arrest in human NCI-H929 cells assessed as accumulation at S phase at 5 uM after 24 hrs by propidium iodide staining based flow cytometry (reference value: 13.5%); format: functional
[26] = system: NCI-H929; experiment: Cell cycle arrest in human NCI-H929 cells assessed as accumulation at G0/G1 phase at 5 uM after 24 hrs by propidium iodide staining based flow cytometry (reference value: 49.39%); format: functional
[27] = Apparent permeability from apical to basolateral side in human Caco2 cells assessed as drug recovery at 10 uM after 2 hrs by LC-MS/MS analysis; format: ADME, cell-based; settings: Caco-2, read-out: Drug recovery
Procedure, shortened: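 Caco-2 cells seeded at 8.4 × 10^4 cells/cm2 on polycarbonate inserts for 21 days. For A→B, donor was apical (HBSS/MES pH 6.5, 10 µM compound) and receiver basolateral (HBSS/HEPES pH 7.4). For B→A, donor was basolateral (HBSS/HEPES pH 7.4, 10 µM) and receiver apical (HBSS/MES pH 6.5). Incubated at 37 °C for 2 h. Receiver sampled at 30, 60, 90 and 120 min, donor at 0 and 120 min.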

O=C(NO)c1ccc(CNc2cccc3cccnc23)cc1
Activity [1]: 45.29% | CLint scaled at 10 µM [2]: 39.6 mL/min/kg | Activity [3]: Active | Activity [4]: 74.13% | inhibition in vivo at 30 mg/kg [5]: 86.2% | Activity [6]: Active | CLint scaled at 10 µM [7]: 32.5 mL/min/kg | Activity [8]: 24.71% | Activity [9]: Non-Toxic | Activity [10]: 25.75% | Activity [11]: Non-Toxic | Activity [12]: 84.18% | remaining at 1 h, 10 µM [13]: 70.6% | CLint scaled at 10 µM [14]: 151 mL/min/kg | Activity [15]: Active | Activity [16]: Active | Activity [17]: Non-Toxic | Activity [18]: Non-Toxic | Activity [19]: 15.19% | Activity [20]: 8.6% | half-life at 10 µM [21]: 55.8 min | remaining at 1 h, 10 µM [22]: 28.4% | Activity [23]: 12.88% | Activity [24]: 6.3% | Activity [25]: 8.55% | Activity [26]: 35.59% | recovery at 2 h, 10 µM [27]: 72.2%
